Data: ChEMBL document CHEMBL1121479, “Simple beta-lactam compounds derived from 6-aminopenicillanic acid” (1980)
≈ marks a conversion by molar mass, not a printed value.

How the values were obtained:
Proteus vulgaris [1] = assay: Evaluated for the minimum inhibitory concentration (MIC) which inhibits the growth of Proteus vulgaris ATCC 6380 (gram-negative); type: functional
Outline: (§1)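 Agar dilution on trypticase soy agar plates holding sample or standard at 0 to 200 μg/mL agar. Solutions were made and diluted in Me₂SO or water. Each plate was inoculated twice with every organism using a Steers replicator and incubated 18 h at 37 °C. MIC was taken as the lowest level that inhibited growth.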

Micrococcus luteus [2] = assay: Evaluated for the minimum inhibitory concentration (MIC) which inhibits the growth of Sarcina lutea ATCC 9341 (gram-positive); type: functional; outline: as §1
Streptococcus pyogenes [3] = assay: Evaluated for the minimum inhibitory concentration (MIC) which inhibits the growth of Streptococcus pyogenes ATCC 10389 (gram-positive); type: functional; outline: as §1
Proteus mirabilis [4] = assay: Evaluated for the minimum inhibitory concentration (MIC) which inhibits the growth of Proteus mirabilis MIT B-52 (gram-negative); type: functional; outline: as §1
Escherichia coli [5] = assay: Evaluated for the minimum inhibitory concentration (MIC) which inhibits the growth of Escherichia coli ATCC 25922 (gram-negative); type: functional; outline: as §1
Staphylococcus aureus [6] = assay: Evaluated for the minimum inhibitory concentration (MIC) which inhibits the growth of Staphylococcus aureus ATCC 25923 (gram-positive); type: functional; outline: as §1
Shigella sonnei [7] = assay: Evaluated for the minimum inhibitory concentration (MIC) which inhibits the growth of Shigella sonnei ATCC 11060 (gram-negative); type: functional; outline: as §1
Klebsiella pneumoniae [8] = assay: Evaluated for the minimum inhibitory concentration (MIC) which inhibits the growth of Klebsiella pneumoniae ATCC 27736 (gram-negative); type: functional; outline: as §1
Serratia marcescens [9] = assay: Evaluated for the minimum inhibitory concentration (MIC) which inhibits the growth of Serratia marcescens MIT B-43 (gram-negative); type: functional; outline: as §1
Enterobacter cloacae [10] = assay: Evaluated for the minimum inhibitory concentration (MIC) which inhibits the growth of Enterobacter cloacae ATCC 13047 (gram-negative); type: functional; outline: as §1
Bacillus subtilis [11] = assay: Evaluated for the minimum inhibitory concentration (MIC) which inhibits the growth of Bacillus subtilis ATCC 6051 (gram-positive); type: functional; outline: as §1
Salmonella typhimurium [12] = assay: Evaluated for the minimum inhibitory concentration (MIC) which inhibits the growth of Salmonella Typhimurium ATCC 13311 (gram-negative); type: functional, Salmonella enterica subsp. enterica serovar Typhimurium; settings: Salmonella enterica; outline: as §1
[13] = tested on: Staphylococcus epidermidis; assay: Evaluated for the minimum inhibitory concentration (MIC) which inhibits the growth of Staphylococcus epidermidis ATCC 14990 (gram-positive); type: functional; outline: as §1
Pseudomonas aeruginosa [14] = assay: Evaluated for the minimum inhibitory concentration (MIC) which inhibits the growth of Pseudomonas aeruginosa ATCC 9721 (gram-negative); type: functional; outline: as §1
Klebsiella pneumoniae [15] = assay: Evaluated for the minimum inhibitory concentration (MIC) which inhibits the growth of Klebsiella pneumoniae ATCC 27736; type: functional; outline: as §1
Enterobacter cloacae [16] = assay: Evaluated for the minimum inhibitory concentration (MIC) which inhibits the growth of Enterobacter cloacae ATCC 13047; type: functional; outline: as §1
Bacillus subtilis [17] = assay: Evaluated for the minimum inhibitory concentration (MIC) which inhibits the growth of Bacillus subtilis ATCC 6051; type: functional; outline: as §1
[18] = tested on: Staphylococcus epidermidis; assay: Evaluated for the minimum inhibitory concentration (MIC) which inhibits the growth of Staphylococcus epidermidis ATCC 14990; type: functional; outline: as §1
Escherichia coli [19] = assay: Evaluated for the minimum inhibitory concentration (MIC) which inhibits the growth of Escherichia coli ATCC 25922; type: functional; outline: as §1
Micrococcus luteus [20] = assay: Evaluated for the minimum inhibitory concentration (MIC) which inhibits the growth of Sarcina lutea ATCC 9341; type: functional; outline: as §1
Shigella sonnei [21] = assay: Evaluated for the minimum inhibitory concentration (MIC) which inhibits the growth of Shigella sonnei ATCC 11060; type: functional; outline: as §1
Proteus mirabilis [22] = assay: Evaluated for the minimum inhibitory concentration (MIC) which inhibits the growth of Proteus mirabilis MIT B-52; type: functional; outline: as §1
Serratia marcescens [23] = assay: Evaluated for the minimum inhibitory concentration (MIC) which inhibits the growth of Serratia marcescens MIT B-43; type: functional; outline: as §1
Salmonella typhimurium [24] = assay: Evaluated for the minimum inhibitory concentration (MIC) which inhibits the growth of; type: functional, salmonella typhimurium a; settings: Salmonella enterica; outline: as §1
Pseudomonas aeruginosa [25] = assay: Evaluated for the minimum inhibitory concentration (MIC) which inhibits the growth of Pseudomonas aeruginosa ATCC 9721.; type: functional; outline: as §1
Streptococcus pyogenes [26] = assay: Evaluated for the minimum inhibitory concentration (MIC) which inhibits the growth of Streptococcus pyogenes ATCC 10389; type: functional; outline: as §1
Proteus vulgaris [27] = assay: Evaluated for the minimum inhibitory concentration (MIC) which inhibits the growth of Proteus vulgaris ATCC 6380; type: functional; outline: as §1
Staphylococcus aureus [28] = assay: Evaluated for the minimum inhibitory concentration (MIC) which inhibits the growth of Staphylococcus aureus ATCC 25923; type: functional; outline: as §1

CC1(C)SC2CC(=O)N2C1O (stereo not drawn)
MIC (Proteus vulgaris [1]): > 100 µg/mL
MIC (Micrococcus luteus [2]): > 100 µg/mL
MIC (Streptococcus pyogenes [3]): > 100 µg/mL
MIC (Proteus mirabilis [4]): > 100 µg/mL
MIC (Escherichia coli [5]): > 100 µg/mL
MIC (Staphylococcus aureus [6]): > 100 µg/mL
MIC (Shigella sonnei [7]): > 100 µg/mL
MIC (Klebsiella pneumoniae [8]): > 100 µg/mL
MIC (Serratia marcescens [9]): > 100 µg/mL
MIC (Enterobacter cloacae [10]): > 100 µg/mL
MIC (Bacillus subtilis [11]): 25 µg/mL (≈ 144 µM)
MIC (Salmonella typhimurium [12]): > 100 µg/mL
MIC [13]: > 100 µg/mL
MIC (Pseudomonas aeruginosa [14]): > 100 µg/mL

CC(C)(CO)SC1CC(=O)N1 (stereo not drawn)
MIC (Klebsiella pneumoniae [15]): > 100 µg/mL
MIC (Enterobacter cloacae [16]): > 100 µg/mL
MIC (Bacillus subtilis [17]): 100 µg/mL (≈ 571 µM)
MIC [18]: > 100 µg/mL
MIC (Escherichia coli [19]): > 100 µg/mL
MIC (Micrococcus luteus [20]): > 100 µg/mL
MIC (Shigella sonnei [21]): > 100 µg/mL
MIC (Proteus mirabilis [22]): > 100 µg/mL
MIC (Serratia marcescens [23]): > 100 µg/mL
MIC (Salmonella typhimurium [24]): > 100 µg/mL
MIC (Pseudomonas aeruginosa [25]): > 100 µg/mL
MIC (Streptococcus pyogenes [26]): > 100 µg/mL
MIC (Proteus vulgaris [27]): > 100 µg/mL
MIC (Staphylococcus aureus [28]): > 100 µg/mL
